The nature of data set [1]: Kinetic solubility of the compound in phosphate buffer at pH 7.4 at 25 uM incubated for 2 hrs by nephelometry. It is filed as physicochemical. The following applies: pH 7.4, 2 h.
Data set [2] deals with Ryanodine receptor 2 (Mus musculus) (UniProt E9Q401). The data set can be described thus: Inhibition of RyR2 in Casq2 gene knockout mouse cardiomyocytes assessed as reduction in calcium sparks frequency at 25 uM incubated for 10 mins. It is filed as cell-based. To be noted: Cardiomyocyte. The procedure, abridged: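 Isolated ventricular cardiomyocytes permeabilized with saponin, which opens the sarcolemma but leaves the SR membrane intact. Cells incubated 10 min with 25 μM compound or DMSO vehicle. RyR2 activity read as spontaneous Ca2+ spark frequency and compared to vehicle; statistics by one-way ANOVA with Tukey's posthoc test.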

Data set [3] can be described thus: Kinetic solubility of the compound in Hanks Bile Salt Solution at 25 uM incubated for 2 hrs by nephelometry. It is filed as ADME.
The target of data set [4] is Ryanodine receptor 2 (Mus musculus) (UniProt E9Q401). The data set can be described thus: Inhibition of RyR2 in Casq2 gene knockout mouse cardiomyocytes assessed as reduction in calcium sparks frequency at 25 uM incubated for 60 mins. It is filed as cell-based. The following applies: Cardiomyocyte. The method in brief:
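Isolated ventricular cardiomyocytes were permeabilized with saponin, which opens the sarcolemma but leaves the SR membrane intact. Cells were incubated with 25 μM compound or DMSO vehicle for 60 min (extended from the 10 min screen). RyR2 activity was read as the frequency of Ca2+ sparks relative to vehicle. Statistics were one-way ANOVA with Tukey's post hoc test.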

In data set [5] the target is Ryanodine receptor 2 (Mus musculus, UniProt E9Q401). The data set can be described thus: Inhibition of RyR2 in Casq2 gene knockout mouse cardiomyocytes assessed as reduction in calcium sparks frequency incubated for 30 mins. It is filed as cell-based, Cardiomyocyte. The method in brief:
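Saponin-permeabilized isolated ventricular cardiomyocytes (sarcolemma opened, SR membrane intact) incubated 30 min with compound across a concentration range for concentration-response curves. Read-out is frequency of spontaneous Ca2+ sparks, used as a measure of RyR2 activity. DMSO served as vehicle.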

The results in this text go back to ChEMBL document CHEMBL5226356, “Ring Size as an Independent Variable in Cyclooligomeric Depsipeptide Antiarrhythmic Activity” (ACS Med Chem Lett, 2021).

Active and inactive are the calls of the source. No cut-off for these calls is given here.

Ryanodine receptor 2 (Mus musculus), sequence (E9Q401 whole entry): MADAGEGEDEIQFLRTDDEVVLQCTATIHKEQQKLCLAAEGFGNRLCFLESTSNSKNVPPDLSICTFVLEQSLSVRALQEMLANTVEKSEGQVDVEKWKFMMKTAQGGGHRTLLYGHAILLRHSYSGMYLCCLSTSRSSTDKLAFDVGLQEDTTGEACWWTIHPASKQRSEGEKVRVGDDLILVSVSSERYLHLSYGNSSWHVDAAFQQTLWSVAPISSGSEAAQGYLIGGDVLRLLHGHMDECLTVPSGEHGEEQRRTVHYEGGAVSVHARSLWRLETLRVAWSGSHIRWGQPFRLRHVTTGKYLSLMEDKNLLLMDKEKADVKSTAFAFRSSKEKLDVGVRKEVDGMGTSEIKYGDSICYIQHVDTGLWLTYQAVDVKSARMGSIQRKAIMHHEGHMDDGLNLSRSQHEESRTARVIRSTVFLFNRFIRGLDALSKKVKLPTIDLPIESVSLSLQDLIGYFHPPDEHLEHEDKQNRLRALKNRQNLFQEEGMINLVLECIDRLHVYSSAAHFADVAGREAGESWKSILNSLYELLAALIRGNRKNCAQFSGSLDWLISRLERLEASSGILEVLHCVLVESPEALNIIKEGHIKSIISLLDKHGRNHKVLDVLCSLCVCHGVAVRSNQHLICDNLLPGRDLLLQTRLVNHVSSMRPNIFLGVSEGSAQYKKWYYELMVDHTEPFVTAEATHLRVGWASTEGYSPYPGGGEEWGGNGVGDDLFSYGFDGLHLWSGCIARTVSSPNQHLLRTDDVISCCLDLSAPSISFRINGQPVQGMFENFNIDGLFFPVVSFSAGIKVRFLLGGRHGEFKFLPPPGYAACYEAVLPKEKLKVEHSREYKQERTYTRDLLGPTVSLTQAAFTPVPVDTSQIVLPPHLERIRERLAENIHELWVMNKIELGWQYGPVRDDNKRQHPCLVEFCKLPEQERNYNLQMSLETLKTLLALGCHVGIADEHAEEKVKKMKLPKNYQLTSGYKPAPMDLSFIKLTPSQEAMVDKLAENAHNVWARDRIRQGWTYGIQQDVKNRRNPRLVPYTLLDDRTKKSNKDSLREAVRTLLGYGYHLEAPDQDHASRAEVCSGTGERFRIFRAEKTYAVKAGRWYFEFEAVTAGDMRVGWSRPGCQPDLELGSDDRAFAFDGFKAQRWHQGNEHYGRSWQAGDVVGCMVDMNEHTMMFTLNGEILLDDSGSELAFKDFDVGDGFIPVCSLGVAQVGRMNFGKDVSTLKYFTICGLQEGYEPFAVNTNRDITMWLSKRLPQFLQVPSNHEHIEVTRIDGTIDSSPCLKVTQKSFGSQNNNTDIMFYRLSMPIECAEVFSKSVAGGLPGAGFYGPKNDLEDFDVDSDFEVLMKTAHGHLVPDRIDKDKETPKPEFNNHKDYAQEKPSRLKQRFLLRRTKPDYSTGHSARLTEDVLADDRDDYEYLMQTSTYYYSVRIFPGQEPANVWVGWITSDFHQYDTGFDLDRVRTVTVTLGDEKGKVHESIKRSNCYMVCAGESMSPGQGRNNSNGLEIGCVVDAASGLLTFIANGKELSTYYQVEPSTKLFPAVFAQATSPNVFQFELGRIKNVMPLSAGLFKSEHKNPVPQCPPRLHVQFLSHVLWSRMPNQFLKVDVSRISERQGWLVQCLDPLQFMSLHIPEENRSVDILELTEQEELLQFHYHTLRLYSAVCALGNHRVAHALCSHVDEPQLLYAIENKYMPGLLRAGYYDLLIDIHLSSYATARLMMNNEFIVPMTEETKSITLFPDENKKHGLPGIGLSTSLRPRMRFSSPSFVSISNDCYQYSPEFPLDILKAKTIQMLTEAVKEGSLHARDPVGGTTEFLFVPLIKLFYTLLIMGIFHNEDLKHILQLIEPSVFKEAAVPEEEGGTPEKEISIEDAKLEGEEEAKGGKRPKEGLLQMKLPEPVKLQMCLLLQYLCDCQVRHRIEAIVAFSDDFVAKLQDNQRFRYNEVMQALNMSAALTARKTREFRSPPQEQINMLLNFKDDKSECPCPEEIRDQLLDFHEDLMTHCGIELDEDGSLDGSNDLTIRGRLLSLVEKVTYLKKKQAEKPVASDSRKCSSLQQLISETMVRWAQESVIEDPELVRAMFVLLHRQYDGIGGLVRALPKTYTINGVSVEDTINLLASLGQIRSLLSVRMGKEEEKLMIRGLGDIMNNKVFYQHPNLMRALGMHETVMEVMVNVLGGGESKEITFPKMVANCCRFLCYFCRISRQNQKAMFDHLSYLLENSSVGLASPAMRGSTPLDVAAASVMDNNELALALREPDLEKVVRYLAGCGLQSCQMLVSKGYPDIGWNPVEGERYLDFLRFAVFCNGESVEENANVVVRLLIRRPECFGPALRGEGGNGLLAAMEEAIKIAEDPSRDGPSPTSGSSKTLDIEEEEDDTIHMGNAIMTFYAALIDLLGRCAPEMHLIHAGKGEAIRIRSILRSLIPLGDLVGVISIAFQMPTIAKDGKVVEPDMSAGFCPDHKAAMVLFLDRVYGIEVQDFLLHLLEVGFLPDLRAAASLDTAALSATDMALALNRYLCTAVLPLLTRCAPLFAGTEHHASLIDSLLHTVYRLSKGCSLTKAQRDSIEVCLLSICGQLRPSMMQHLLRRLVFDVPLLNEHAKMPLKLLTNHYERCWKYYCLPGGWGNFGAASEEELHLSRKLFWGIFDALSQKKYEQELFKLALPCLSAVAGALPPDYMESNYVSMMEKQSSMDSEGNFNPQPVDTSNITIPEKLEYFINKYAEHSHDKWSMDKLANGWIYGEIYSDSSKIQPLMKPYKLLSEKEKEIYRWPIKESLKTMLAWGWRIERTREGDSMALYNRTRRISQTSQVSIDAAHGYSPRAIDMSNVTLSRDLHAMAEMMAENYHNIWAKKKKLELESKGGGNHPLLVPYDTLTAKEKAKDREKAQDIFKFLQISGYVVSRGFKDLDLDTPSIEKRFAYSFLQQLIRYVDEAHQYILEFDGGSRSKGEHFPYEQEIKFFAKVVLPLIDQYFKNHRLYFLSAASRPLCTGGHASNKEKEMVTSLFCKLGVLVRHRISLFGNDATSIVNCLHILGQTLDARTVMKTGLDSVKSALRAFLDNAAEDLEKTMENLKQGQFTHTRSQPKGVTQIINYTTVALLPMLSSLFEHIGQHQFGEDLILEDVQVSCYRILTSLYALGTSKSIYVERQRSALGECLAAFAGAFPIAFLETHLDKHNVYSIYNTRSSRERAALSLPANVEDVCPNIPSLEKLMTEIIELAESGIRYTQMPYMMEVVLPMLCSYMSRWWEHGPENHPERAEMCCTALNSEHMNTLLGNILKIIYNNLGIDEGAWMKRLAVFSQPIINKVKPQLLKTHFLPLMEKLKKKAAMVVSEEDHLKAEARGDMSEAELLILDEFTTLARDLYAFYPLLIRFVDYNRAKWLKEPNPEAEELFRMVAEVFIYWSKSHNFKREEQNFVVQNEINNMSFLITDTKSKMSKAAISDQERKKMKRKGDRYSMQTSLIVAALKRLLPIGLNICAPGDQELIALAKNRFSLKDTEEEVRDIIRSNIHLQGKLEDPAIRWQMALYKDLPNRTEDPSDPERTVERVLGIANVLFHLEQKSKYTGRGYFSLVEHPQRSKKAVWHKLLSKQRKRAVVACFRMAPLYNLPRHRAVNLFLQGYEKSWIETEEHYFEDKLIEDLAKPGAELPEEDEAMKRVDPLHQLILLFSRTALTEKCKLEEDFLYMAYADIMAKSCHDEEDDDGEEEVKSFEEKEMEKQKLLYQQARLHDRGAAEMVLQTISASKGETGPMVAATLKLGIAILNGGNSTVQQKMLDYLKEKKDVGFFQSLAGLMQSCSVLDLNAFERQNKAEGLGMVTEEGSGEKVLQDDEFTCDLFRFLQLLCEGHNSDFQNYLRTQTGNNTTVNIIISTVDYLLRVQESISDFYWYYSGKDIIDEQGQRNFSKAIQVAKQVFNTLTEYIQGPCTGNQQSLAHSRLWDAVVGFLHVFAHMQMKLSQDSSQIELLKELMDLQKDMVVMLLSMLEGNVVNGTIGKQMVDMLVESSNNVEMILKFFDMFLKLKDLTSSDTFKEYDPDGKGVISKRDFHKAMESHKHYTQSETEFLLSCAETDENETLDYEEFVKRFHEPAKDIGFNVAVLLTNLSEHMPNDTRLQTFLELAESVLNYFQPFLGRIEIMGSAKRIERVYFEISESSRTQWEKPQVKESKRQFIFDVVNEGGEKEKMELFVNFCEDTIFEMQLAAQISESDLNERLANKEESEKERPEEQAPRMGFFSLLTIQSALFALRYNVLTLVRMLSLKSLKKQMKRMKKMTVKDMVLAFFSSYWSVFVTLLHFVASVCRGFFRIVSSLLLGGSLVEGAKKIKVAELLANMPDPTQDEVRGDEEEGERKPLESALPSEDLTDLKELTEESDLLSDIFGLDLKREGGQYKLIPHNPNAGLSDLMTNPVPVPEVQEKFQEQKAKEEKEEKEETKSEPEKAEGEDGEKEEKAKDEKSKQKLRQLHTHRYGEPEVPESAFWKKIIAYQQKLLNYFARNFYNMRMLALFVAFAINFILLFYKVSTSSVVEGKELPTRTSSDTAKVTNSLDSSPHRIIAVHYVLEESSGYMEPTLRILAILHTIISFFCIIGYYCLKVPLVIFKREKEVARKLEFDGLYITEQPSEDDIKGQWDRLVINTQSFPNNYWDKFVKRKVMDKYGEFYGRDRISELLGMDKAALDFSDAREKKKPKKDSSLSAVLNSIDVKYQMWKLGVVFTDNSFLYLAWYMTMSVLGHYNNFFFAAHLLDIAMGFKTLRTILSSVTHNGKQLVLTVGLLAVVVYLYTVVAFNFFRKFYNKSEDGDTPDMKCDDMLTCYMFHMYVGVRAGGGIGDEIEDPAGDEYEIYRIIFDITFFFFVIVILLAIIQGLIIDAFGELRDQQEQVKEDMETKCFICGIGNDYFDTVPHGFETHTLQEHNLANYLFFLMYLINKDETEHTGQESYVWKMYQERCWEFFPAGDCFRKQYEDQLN
Ryanodine receptor 2, sequence (E9Q401 whole entry): as above

`CCCCC[C@@H]1OC(=O)[C@@H](C)N(C)C(=O)[C@H](CCCCC)OC(=O)[C@@H](C)N(C)C(=O)[C@H](CCCCC)OC(=O)[C@@H](C)N(C)C(=O)[C@H](CCCCC)OC(=O)[C@@H](C)N(C)C(=O)[C@H](CCCCC)OC(=O)[C@@H](C)N(C)C(=O)[C@H](CCCCC)OC(=O)[C@@H](C)N(C)C1=O`: the Kinetic_solubility result in data set [1] and in data set [3] was “Soluble” each time. Besides, in data set [2], the inhibition result is “inactive”.

Consider `CCCCC[C@@H]1OC(=O)[C@@H](C)N(C)C(=O)[C@H](CCCCC)OC(=O)[C@@H](C)N(C)C(=O)[C@H](CCCCC)OC(=O)[C@@H](C)N(C)C(=O)[C@H](CCCCC)OC(=O)[C@@H](C)N(C)C(=O)[C@H](CCCCC)OC(=O)[C@@H](C)N(C)C1=O`, for which the inhibition entry in data set [4] and in data set [2] was “inactive” each time. For the same molecule, the Kinetic_solubility result in data set [1] and in data set [3] was “Soluble” throughout.

As for `CCCCC[C@H]1OC(=O)[C@H](C)N(C)C1=O`, the Kinetic_solubility entry in data set [1] and in data set [3] was “Soluble” throughout. For the same molecule, in data set [2], the inhibition entry was “inactive”.

`CCCCC[C@H](OC(=O)[C@@H](C)N(C)C(=O)[C@H](CCCCC)OC(=O)[C@@H](C)N(C)C(=O)OC(C)(C)C)C(=O)OCc1ccccc1`: the inhibition entry in data set [4] is “inactive”.

For orientation: IC50 means the midpoint of a concentration-inhibition curve. In the case of `CCCCC[C@@H]1OC(=O)[C@@H](C)N(C)C(=O)[C@H](CCCCC)OC(=O)[C@@H](C)N(C)C(=O)[C@H](CCCCC)OC(=O)[C@@H](C)N(C)C1=O`, the Kinetic_solubility entry in data set [1] and in data set [3] was “Soluble” in each case. Also, the IC50 in data set [5] is 3880 nM. Also, the inhibition entry in data set [2] was “Active”.

Turning to `CCCCC[C@@H]1OC(=O)[C@@H](C)N(C)C(=O)[C@H](CCCCC)OC(=O)[C@@H](C)N(C)C(=O)[C@H](CCCCC)OC(=O)[C@@H](C)N(C)C(=O)[C@H](CCCCC)OC(=O)[C@@H](C)N(C)C1=O`, the Kinetic_solubility entry in data set [1] and in data set [3] was “Soluble” in each case. For the same molecule, in data set [5], the IC50 was found to be 1890 nM. In addition, in data set [2], the inhibition entry is “Active”.

In the case of `CCCCC[C@@H]1OC(=O)[C@@H](C)N(C)C(=O)[C@H](CCCCC)OC(=O)[C@@H](C)N(C)C1=O`, the inhibition result in data set [4] and in data set [2] was “inactive” each time. For the same molecule, the Kinetic_solubility entry in data set [1] and in data set [3] was “Soluble” each time.
